Laboratory results taken from ChEMBL document CHEMBL1152865, “Synthesis and antimycobacterial activities of novel 6-nitroquinolone-3-carboxylic acids” (Eur J Med Chem, 2009).
Converted amounts (≈) assume the structure as drawn.

How the values were obtained:
[1] = Cytotoxicity against african green monkey Vero cells after 72 hrs by MTT assay; format: cell-based; settings: chlorocebus sabaeus
How it was run: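 Cells exposed to compound for 72 h; viability from cellular MTT conversion to formazan; CC50 derived.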

[2] = Inhibition of Mycobacterium smegmatis DNA gyrase assessed as inhibition of relaxed circular pUC18 supercoiling activity by agarose gel electrophoresis; design: species or system Mycolicibacterium smegmatis
How it was run: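 Gyrase purified from M. smegmatis, pre-incubated with compound in DMSO. Then 400 ng relaxed pUC18 added in 35 mM Tris-HCl pH 7.5, 5 mM MgCl2, 25 mM potassium glutamate, 2 mM spermidine, 2 mM ATP, BSA, yeast tRNA and 5% glycerol. Incubated 30 min at 37 °C; read-out by agarose gel electrophoresis. Ciprofloxacin and 5% DMSO reactions run as controls.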

[3] = test system: Mycolicibacterium smegmatis; assay: Antibacterial activity against Mycobacterium smegmatis ATCC 14468 by agar dilution method; format: functional
How it was run: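 Agar dilution on Middlebrook 7H11 agar with OADC supplement, following an NCCLS-type procedure; MIC read in duplicate.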

[4] = test system: Mycobacterium tuberculosis; assay: Antibacterial activity against Mycobacterium tuberculosis H37Rv by agar dilution method; format: functional
How it was run: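 Agar dilution in Middlebrook 7H11 agar supplemented with OADC, following an approach similar to NCCLS guidance. MIC determined in duplicate.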

Mus musculus [5] = assay: Phototoxicity in Swiss albino mouse exposed to 4 hrs of 18 J/cm'2 UV light irradiation assessed as ear thickness at 140 mg/kg, po after 96 hrs; format: organism-based; design: dose 140 mg/kg, route oral; settings: in vivo
How it was run: (§1)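 Female Swiss albino mice about 2 months old, 20-25 g, fasted at least 18 h, six per group. Single oral gavage of 140 mg/kg; vehicle 0.5% aqueous sodium carboxymethylcellulose at 10 ml/kg; lomefloxacin HCl 140 mg/kg as positive control. UVA for 4 h (about 18 J/cm²) from dosing. Both ears scored for erythema, edema and thickness pre-dose, at 4 h, and at about 24, 48, 72 and 96 h.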

Mus musculus [6] = assay: Phototoxicity in Swiss albino mouse exposed to 4 hrs of 18 J/cm'2 UV light irradiation assessed as erythema at 140 mg/kg, po after 72 hrs; format: organism-based; design: dose 140 mg/kg, route oral; settings: in vivo; how it was run: as §1
Mus musculus [7] = assay: Phototoxicity in Swiss albino mouse exposed to 4 hrs of 18 J/cm'2 UV light irradiation assessed as ear thickness at 140 mg/kg, po after 24 hrs; format: organism-based; design: dose 140 mg/kg, route oral; settings: in vivo; how it was run: as §1
Mus musculus [8] = assay: Phototoxicity in Swiss albino mouse exposed to 4 hrs of 18 J/cm'2 UV light irradiation assessed as ear thickness at 140 mg/kg, po after 48 hrs; format: organism-based; design: dose 140 mg/kg, route oral; settings: in vivo; how it was run: as §1
Mus musculus [9] = assay: Phototoxicity in Swiss albino mouse exposed to 4 hrs of 18 J/cm'2 UV light irradiation assessed as ear thickness at 140 mg/kg, po after 72 hrs; format: organism-based; design: dose 140 mg/kg, route oral; settings: in vivo; how it was run: as §1
Mus musculus [10] = assay: Phototoxicity in Swiss albino mouse exposed to 18 J/cm'2 UV light irradiation assessed as ear thickness at 140 mg/kg, po; format: organism-based; design: dose 140 mg/kg, route oral; settings: in vivo; how it was run: as §1
Mus musculus [11] = assay: Phototoxicity in Swiss albino mouse exposed to 4 hrs of 18 J/cm'2 UV light irradiation assessed as erythema at 140 mg/kg, po; format: organism-based; design: dose 140 mg/kg, route oral; settings: in vivo; how it was run: as §1
Mus musculus [12] = assay: Phototoxicity in Swiss albino mouse exposed to 4 hrs of 18 J/cm'2 UV light irradiation assessed as erythema at 140 mg/kg, po after 24 hrs; format: organism-based; design: dose 140 mg/kg, route oral; settings: in vivo; how it was run: as §1
Mus musculus [13] = assay: Phototoxicity in Swiss albino mouse assessed as erythema at 140 mg/kg, po after 4 hrs of 18 J/cm'2 UV light irradiation; format: organism-based; design: dose 140 mg/kg, route oral; settings: in vivo; how it was run: as §1
Mus musculus [14] = assay: Phototoxicity in Swiss albino mouse assessed as ear thickness at 140 mg/kg, po measured after 4 hrs of 18 J/cm'2 UV light irradiation; format: organism-based; design: dose 140 mg/kg, route oral; settings: in vivo; how it was run: as §1
Mus musculus [15] = assay: Phototoxicity in Swiss albino mouse exposed to 4 hrs of 18 J/cm'2 UV light irradiation assessed as erythema at 140 mg/kg, po after 96 hrs; format: organism-based; design: dose 140 mg/kg, route oral; settings: in vivo; how it was run: as §1
Mus musculus [16] = assay: Phototoxicity in Swiss albino mouse exposed to 4 hrs of 18 J/cm'2 UV light irradiation assessed as erythema at 140 mg/kg, po after 48 hrs; format: organism-based; design: dose 140 mg/kg, route oral; settings: in vivo; how it was run: as §1
[17] = test system: Mycobacterium tuberculosis; assay: Antimycobacterial activity against Mycobacterium tuberculosis ATCC 35801 infected in CD1 mouse assessed as bacterial load in spleen at 50 mg/kg, ip administered 10 days postinfection for 10 days measured after 35 days of infection; format: functional; settings: route intraperitoneal
How it was run: (§2)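 Six-week-old female CD-1 mice, six per group, infected intravenously via the caudal vein with approximately 10⁷ viable M. tuberculosis ATCC 35801. Intraperitoneal treatment ran days 10–20 post-infection. At day 35, spleen and right lung were homogenized, serially 10-fold diluted and plated on 7H10 agar, incubated 37 °C, 4 weeks. Log CFU compared with vehicle-treated controls.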

[18] = test system: Mycobacterium tuberculosis; assay: Antimycobacterial activity against Mycobacterium tuberculosis ATCC 35801 infected in CD1 mouse assessed as bacterial load in lungs at 50 mg/kg, ip administered 10 days postinfection for 10 days measured after 35 days of infection; format: functional; settings: route intraperitoneal; how it was run: as §2
[19] = test system: Mycobacterium tuberculosis; assay: Antimycobacterial activity against Mycobacterium tuberculosis ATCC 35801 infected in CD1 mouse assessed as bacterial load in spleen at 25 mg/kg, ip administered 10 days postinfection for 10 days measured after 35 days of infection; format: functional; settings: route intraperitoneal; how it was run: as §2
[20] = test system: Mycobacterium tuberculosis; assay: Antimycobacterial activity against Mycobacterium tuberculosis ATCC 35801 infected in CD1 mouse assessed as bacterial load in lungs at 25 mg/kg, ip administered 10 days postinfection for 10 days measured after 35 days of infection; format: functional; settings: route intraperitoneal; how it was run: as §2

Row | SMILES | CC50 at 72 h [1] [µM] | IC50 [2] [µg/mL] | MIC [3] [µM] | MIC [4] [µM] | Activity (Mus musculus [5]) [mm] | Activity (Mus musculus [6]) | Activity (Mus musculus [7]) [mm] | Activity (Mus musculus [8]) [mm] | Activity (Mus musculus [9]) [mm] | Activity (Mus musculus [10]) [mm] | Activity (Mus musculus [11]) | Activity (Mus musculus [12]) | Activity (Mus musculus [13]) | Activity (Mus musculus [14]) [mm] | Activity (Mus musculus [15]) | Activity (Mus musculus [16]) | log10cfu [17] | log10cfu [18] | log10cfu [19] | log10cfu [20]
1 | Cc1onc(-c2c(F)cccc2F)c1C(=O)N1CCN(c2cc3c(cc2[N+](=O)[O-])c(=O)c(C(=O)O)cn3C(C)(C)C)CC1 | 105 | 30 (≈ 50.4 µM) | 10.5 (≈ 6.25 µg/mL) | 2.62 (≈ 1.56 µg/mL) | – | – | – | – | – | – | – | – | – | – | – | – | – | – | – | –
2 | CCn1cc(C(=O)O)c(=O)c2cc(F)c(N3CCNC(C)C3)c(F)c21 (stereo not drawn) [LOMEFLOXACIN] | – | – | – | – | 0.6 | Toxic | 0.48 | 0.53 | 0.64 | 0.31 | Non-toxic | Toxic | Toxic | 0.4 | Toxic | Toxic | – | – | – | –
3 | O=C(O)c1cn(C2CC2)c2cc(N3CCN(Cc4ccc5c(c4)OCO5)CC3)c([N+](=O)[O-])cc2c1=O | 127 | 30 (≈ 60.9 µM) | 0.79 (≈ 0.389 µg/mL) | 0.08 (≈ 0.0394 µg/mL) | 0.29 | Non-toxic | 0.28 | 0.28 | 0.31 | 0.25 | Non-toxic | Non-toxic | Non-toxic | 0.27 | Non-toxic | Non-toxic | 4.87 | 5.21 | – | –
4 | O=C(O)c1cn2c(n1)CN(c1cc3c(cc1[N+](=O)[O-])c(=O)c(C(=O)O)cn3C1CC1)CC2 | 142 | – | 7.12 (≈ 3.13 µg/mL) | 1.78 (≈ 0.782 µg/mL) | – | – | – | – | – | – | – | – | – | – | – | – | – | – | – | –
5 | O=C(O)c1cn(C2CC2)c2cc(N3CCC(O)(c4ccc(Cl)cc4)CC3)c([N+](=O)[O-])cc2c1=O | 129 | 5 (≈ 10.3 µM) | 3.22 (≈ 1.56 µg/mL) | 0.81 (≈ 0.392 µg/mL) | – | – | – | – | – | – | – | – | – | – | – | – | – | – | – | –
6 | O=C(O)c1cn(C2CC2)c2cc(N3CCN(C(=O)c4ccco4)CC3)c([N+](=O)[O-])cc2c1=O | 111 | 30 (≈ 66.3 µM) | 1.39 (≈ 0.629 µg/mL) | 0.69 (≈ 0.312 µg/mL) | – | – | – | – | – | – | – | – | – | – | – | – | – | – | – | –
7 | O=C(O)c1cn(C2CC2)c2cc(N3CCC(N4CCCCC4)CC3)c([N+](=O)[O-])cc2c1=O | 142 | 20 (≈ 45.4 µM) | 1.77 (≈ 0.78 µg/mL) | 0.43 (≈ 0.189 µg/mL) | 0.28 | – | 0.26 | 0.26 | 0.29 | 0.24 | Non-toxic | Non-toxic | Non-toxic | 0.26 | Non-toxic | Non-toxic | – | – | – | –
8 | O=C(O)c1cn(-c2ccc(F)cc2)c2cc(N3CCN(C(=O)C4COc5ccccc5O4)CC3)c([N+](=O)[O-])cc2c1=O (stereo not drawn) | 54.4 | 30 (≈ 52.2 µM) | 10.9 (≈ 6.25 µg/mL) | 2.72 (≈ 1.56 µg/mL) | – | – | – | – | – | – | – | – | – | – | – | – | – | – | – | –
9 | CN1CCN(c2cc3c(cc2[N+](=O)[O-])c(=O)c(C(=O)O)cn3C2CC2)CC1c1ccccc1 (stereo not drawn) | 136 | 30 (≈ 66.9 µM) | 0.87 (≈ 0.39 µg/mL) | 0.2 (≈ 0.0897 µg/mL) | 0.34 | Non-toxic | 0.3 | 0.32 | 0.32 | 0.3 | Non-toxic | – | Non-toxic | 0.31 | Non-toxic | Non-toxic | – | – | – | –
10 | NNC(=O)c1ccncc1 [ISONIAZID] | > 456 | – | 45.6 (≈ 6.25 µg/mL) | 0.36 (≈ 0.0494 µg/mL) | – | – | – | – | – | – | – | – | – | – | – | – | – | – | 4.71 | 5.86
11 | COc1c(N2CCNC(C)C2)c(F)cc2c(=O)c(C(=O)O)cn(C3CC3)c12 (stereo not drawn) [GATIFLOXACIN] | > 155 | – | 2.08 (≈ 0.781 µg/mL) | 1.04 (≈ 0.39 µg/mL) | – | – | – | – | – | – | – | – | – | – | – | – | 6.92 | 6.02 | – | –
12 | CC1CN(c2cc3c(cc2[N+](=O)[O-])c(=O)c(C(=O)O)cn3-c2ccc(F)cc2)CC(C)O1 (stereo not drawn) | 70.8 | 20 (≈ 45.3 µM) | 14.2 (≈ 6.25 µg/mL) | 3.53 (≈ 1.56 µg/mL) | – | – | – | – | – | – | – | – | – | – | – | – | – | – | – | –
